From ChEMBL document CHEMBL4270630

What was measured:
Influenza A virus [1] = assay: Antiviral activity against Influenza A virus A/PR/8/34(H1N1) infected in MDCK cells after 3 days by MTS assay; type: functional, organism-based, A/Puerto Rico/8/1934(H1N1); settings: Influenza A virus, A/Puerto Rico/8/1934(H1N1), MDCK, 72 h
Procedure, shortened: (§1)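 Semi-confluent MDCK cells were infected at an MOI of 0.0004 PFU/cell in Ultra-MDCK infection medium with 2 μg/mL TPCK-trypsin, together with compounds. After 3 days at 35 °C, CPE was scored by microscopy and confirmed by MTS formazan viability. EC50 is the concentration giving 50% inhibition of virus-induced CPE. Values are means of two to five independent tests.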

Influenza A virus [2] = assay: Antiviral activity against Influenza A virus A/Virginia/ATCC3/2009(H1N1pdm) infected in MDCK cells after 3 days by MTS assay; type: functional, organism-based, Influenza A virus (A/Virginia/03/2009(H1N1)); settings: 72 h; procedure, shortened: as §1
H3N2 subtype [3] = assay: Antiviral activity against Influenza A virus A/HK/7/87(H3N2) infected in MDCK cells assessed as reduction in virus-induced cytopathic effect after 3 days by microscopic method; type: functional, organism-based; settings: A/Hong Kong/7/1987(H3N2), 72 h; procedure, shortened: as §1
H3N2 subtype [4] = assay: Antiviral activity against Influenza A virus A/HK/7/87(H3N2) infected in MDCK cells after 3 days by MTS assay; type: functional, organism-based; settings: A/Hong Kong/7/1987(H3N2), 72 h; procedure, shortened: as §1
[5] = Cytotoxicity against MDCK cells assessed as alteration in cell morphology after 3 days by microscopic method; type: cell-based, Canis lupus familiaris; settings: dog
Procedure, shortened: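 Mock-infected MDCK cells were treated with compounds in parallel with the antiviral assay, 3 days at 35 °C. MCC is the concentration causing minimal change in cell morphology by microscopy. CC50 is the 50% cytotoxic concentration by MTS formazan viability assay.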

Influenza A virus [6] = assay: Antiviral activity against Influenza A virus A/Virginia/ATCC3/2009(H1N1pdm) infected in MDCK cells assessed as reduction in virus-induced cytopathic effect after 3 days by microscopic method; type: functional, organism-based, Influenza A virus (A/Virginia/03/2009(H1N1)); settings: 72 h; procedure, shortened: as §1
Influenza A virus [7] = assay: Antiviral activity against Influenza A virus A/PR/8/34(H1N1) infected in MDCK cells assessed as reduction in virus-induced cytopathic effect after 3 days by microscopic method; type: functional, organism-based, A/Puerto Rico/8/1934(H1N1); settings: Influenza A virus, A/Puerto Rico/8/1934(H1N1), MDCK, 72 h; procedure, shortened: as §1
[8] = (§2) Cytotoxicity against MDCK cells assessed as reduction in cell viability after 3 days by MTS assay; type: cell-based, Canis lupus familiaris; settings: dog, MDCK cells
Influenza B virus [9] = assay: Antiviral activity against Influenza B virus B/HK/05/72 infected in MDCK cells assessed as reduction in virus-induced cytopathic effect after 3 days by microscopic method; type: functional, organism-based; settings: B/Hong Kong/05/1972, MDCK, 72 h; procedure, shortened: as §1
Influenza B virus [10] = assay: Antiviral activity against Influenza B virus B/HK/05/72 infected in MDCK cells after 3 days by MTS assay; type: functional, organism-based; settings: B/Hong Kong/05/1972, MDCK, 72 h; procedure, shortened: as §1
Human coronavirus 229E [11] = assay: Antiviral activity against Human coronavirus 229E infected in human A549 cells assessed as reduction in virus RNA level after 3 days by qRT-PCR method; type: functional; settings: A549, 72 h
Procedure, shortened: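 Confluent A549 cells were infected with HCoV-229E in 2% FCS medium with compounds present. The inoculum was removed at 1 h and compounds were kept on at 35 °C. Supernatants were harvested at day 3, lysed at 75 °C for 10 min, and viral genome copies counted by one-step qRT-PCR.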

[12] = Cytotoxicity against HEL299 cells assessed as changes in cell morphology after 5 days by microscopic method; type: cell-based, HEL 299; settings: human
Procedure, shortened: (§3)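 Confluent HEL 299 cells in medium with 2% FCS were exposed to HCoV-229E (100 CCID50/well) together with compounds and held for 5 days at 35 °C. EC50 (CPE reduction) and MCC (minimal morphology change) were determined by microscopy. SI is MCC/EC50.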

Influenza B virus [13] = assay: Antiviral activity against Influenza B virus B/Ned/537/05 infected in MDCK cells after 3 days by MTS assay; type: functional, organism-based; settings: B/Ned/537/05, MDCK, 72 h
Procedure, shortened: (§4)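 Semi-confluent MDCK cells were infected at an MOI of 0.0004 PFU/cell in Ultra-MDCK infection medium with 2 μg/mL TPCK-trypsin, together with compounds. After 3 days at 35 °C, CPE was scored by microscopy and confirmed by MTS formazan viability. Values are means of two to five independent tests.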

[14] = Cytotoxicity against human A549 cells assessed as changes in cell morphology after 3 days by microscopic method; type: cell-based
Procedure, shortened: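 Mock-infected A549 cells were incubated with compounds for 3 days. MCC is the concentration causing minimal change in cell morphology by microscopy.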

MDCK = assay: as §2; type: cell-based, Canis lupus familiaris; settings: dog, mdck, 72 h
Human coronavirus 229E [15] = assay: Antiviral activity against Human coronavirus 229E infected in HEL299 cells assessed as reduction in virus induced cytopathic effect after 5 days by microscopic method; type: functional, organism-based; settings: HEL 299, 120 h; procedure, shortened: as §3
Influenza B virus [16] = assay: Antiviral activity against Influenza B virus B/Ned/537/05 infected in MDCK cells assessed as reduction in virus-induced cytopathic effect after 3 days by microscopic method; type: functional, organism-based; settings: B/Ned/537/05, MDCK, 72 h; procedure, shortened: as §4

| SMILES | EC50 (Influenza A virus [1]) [µM] | EC50 (Influenza A virus [2]) [µM] | EC50 (H3N2 subtype [3]) [µM] | EC50 (H3N2 subtype [4]) [µM] | MCC at 72 h [5] [µM] | EC50 (Influenza A virus [6]) [µM] | EC50 (Influenza A virus [7]) [µM] | CC50 at 72 h [8] [µM] | EC50 (Influenza B virus [9]) [µM] | EC50 (Influenza B virus [10]) [µM] | EC90 (Human coronavirus 229E [11]) [µM] | EC99 (Human coronavirus 229E [11]) [µM] | MCC at 120 h [12] [µM] | EC50 (Influenza B virus [13]) [µM] | MCC at 72 h [14] [µM] | CC50 (MDCK) [µM] | EC50 (Human coronavirus 229E [15]) [µM] | EC50 (Influenza B virus [16]) [µM] |
| --- | --- | --- | --- | --- | --- | --- | --- | --- | --- | --- | --- | --- | --- | --- | --- | --- | --- | --- |
| CC(=O)N[C@H]1[C@H](O[C@@H]2c3ccc(c(Cl)c3)Oc3cc4cc(c3O)Oc3ccc(cc3Cl)C[C@H]3NC(=O)[C@H](n5cc(CO[C@@H]6[C@H](OCc7ccccc7)[C@@H](OCc7ccccc7)[C@H](O[C@H]7[C@H](OCc8ccccc8)[C@@H](OCc8ccccc8)[C@H](Sc8ccccc8)O[C@@H]7COCc7ccccc7)O[C@@H]6COCc6ccccc6)nn5)c5ccc(O)c(c5)Oc5cc(O)cc(c5)[C@H](NC3=O)C(=O)N[C@H]4C(O)N[C@H]3C(=O)N[C@H]2C(=O)N[C@@H](C(=O)O)c2cc(O)cc(O)c2-c2cc3ccc2O)O[C@H](CO)[C@@H](O)[C@@H]1O (stereo not given in full) | > 100 | 7.3 | 8.9 | 20 | ≥ 20 | 8.9 | > 100 | > 100 | 6.6 | 4 | – | – | – | – | – | – | – | – |
| CCCCCCSC1=C(SCCCCCC)C(=O)N([C@H]2C(=O)N[C@@H]3Cc4ccc(c(Cl)c4)Oc4cc5cc(c4O)Oc4ccc(cc4Cl)[C@@H](O[C@@H]4O[C@H](CO)[C@@H](O)[C@H](O)[C@H]4NC(C)=O)[C@H]4NC(=O)[C@H](NC(O)[C@@H]5NC(=O)[C@@H](NC3=O)c3cc(O)cc(c3)Oc3cc2ccc3O)c2ccc(O)c(c2)-c2c(O)cc(O)cc2[C@H](C(=O)O)NC4=O)C1=O (stereo not given in full) | > 100 | > 100 | > 100 | > 100 | 4 | > 100 | > 100 | – | – | – | 5.8 | 9.4 | ≥ 20 | > 100 | 50 | 9.8 | 5.4 | > 100 |
| CCCCCCCCCCCCCCCCOCc1cn([C@H]2C(=O)N[C@@H]3Cc4ccc(c(Cl)c4)Oc4cc5cc(c4O)Oc4ccc(cc4Cl)[C@@H](O[C@@H]4O[C@H](CO)[C@@H](O)[C@H](O)[C@H]4NC(C)=O)[C@H]4NC(=O)[C@H](NC(O)[C@@H]5NC(=O)[C@@H](NC3=O)c3cc(O)cc(c3)Oc3cc2ccc3O)c2ccc(O)c(c2)-c2c(O)cc(O)cc2[C@H](C(=O)O)NC4=O)nn1 (stereo not given in full) | 1.8 | 1.8 | ≤ 8.9 | ≤ 1.6 | ≥ 4 | 1.8 | 1.6 | 7.6 | 1.8 | 1.3 | – | – | – | – | – | – | – | – |
| CCCCCCCCCCCCOCc1cn([C@H]2C(=O)N[C@@H]3Cc4ccc(c(Cl)c4)Oc4cc5cc(c4O)Oc4ccc(cc4Cl)[C@@H](O[C@@H]4O[C@H](CO)[C@@H](O)[C@H](O)[C@H]4NC(C)=O)[C@H]4NC(=O)[C@H](NC(O)[C@@H]5NC(=O)[C@@H](NC3=O)c3cc(O)cc(c3)Oc3cc2ccc3O)c2ccc(O)c(c2)-c2c(O)cc(O)cc2[C@H](C(=O)O)NC4=O)nn1 (stereo not given in full) | > 100 | > 100 | > 100 | > 100 | 9.3 | > 100 | > 100 | 2.3 | > 100 | > 100 | – | – | – | – | – | – | – | – |
| CCCCCCCCS(=O)(=O)N[C@H]1C(=O)N[C@@H]2Cc3ccc(c(Cl)c3)Oc3cc4cc(c3O)Oc3ccc(cc3Cl)[C@@H](O[C@@H]3O[C@H](CO)[C@@H](O)[C@H](O)[C@H]3NC(C)=O)[C@H]3NC(=O)[C@H](NC(O)[C@@H]4NC(=O)[C@@H](NC2=O)c2cc(O)cc(c2)Oc2cc1ccc2O)c1ccc(O)c(c1)-c1c(O)cc(O)cc1[C@H](C(=O)O)NC3=O (stereo not given in full) | 2.5 | > 100 | 2 | 2.4 | 20 | > 100 | 1.9 | – | – | – | 5.7 | 9.4 | ≥ 20 | > 100 | > 50 | 14 | 5.4 | 4 |
| CC(=O)N[C@H]1[C@H](O[C@@H]2c3ccc(c(Cl)c3)Oc3cc4cc(c3O)Oc3ccc(cc3Cl)C[C@H]3NC(=O)[C@H](n5cc(CCOc6c7cc(C(C)(C)C)cc6Cc6cc(C(C)(C)C)cc(c6O)Cc6cc(C(C)(C)C)cc(c6O)Cc6cc(C(C)(C)C)cc(c6O)C7)nn5)c5ccc(O)c(c5)Oc5cc(O)cc(c5)[C@H](NC3=O)C(=O)N[C@H]4C(O)N[C@H]3C(=O)N[C@H]2C(=O)N[C@@H](C(=O)O)c2cc(O)cc(O)c2-c2cc3ccc2O)O[C@H](CO)[C@@H](O)[C@@H]1O (stereo not given in full) | 43 | 6.7 | > 100 | 5.2 | ≥ 20 | 8.9 | > 100 | ≥ 58 | > 100 | 5.7 | – | – | – | – | – | – | – | – |
| CCCCCCOCc1cn(CCOCCOCCOCCOCc2cn([C@H]3C(=O)N[C@@H]4Cc5ccc(c(Cl)c5)Oc5cc6cc(c5O)Oc5ccc(cc5Cl)[C@@H](O[C@@H]5O[C@H](CO)[C@@H](O)[C@H](O)[C@H]5NC(C)=O)[C@H]5NC(=O)[C@H](NC(O)[C@@H]6NC(=O)[C@@H](NC4=O)c4cc(O)cc(c4)Oc4cc3ccc4O)c3ccc(O)c(c3)-c3c(O)cc(O)cc3[C@H](C(=O)O)NC5=O)nn2)nn1 (stereo not given in full) | > 100 | > 100 | > 100 | > 100 | 100 | > 100 | > 100 | – | – | – | 25 | 44 | ≥ 100 | > 100 | > 50 | 51 | 44 | > 100 |
| CC(=O)N[C@H]1[C@H](O[C@@H]2c3ccc(c(Cl)c3)Oc3cc4cc(c3O)Oc3ccc(cc3Cl)C[C@H]3NC(=O)[C@H](NS(=O)(=O)c5ccccc5)c5ccc(O)c(c5)Oc5cc(O)cc(c5)[C@H](NC3=O)C(=O)N[C@H]4C(O)N[C@H]3C(=O)N[C@H]2C(=O)N[C@@H](C(=O)O)c2cc(O)cc(O)c2-c2cc3ccc2O)O[C@H](CO)[C@@H](O)[C@@H]1O (stereo not given in full) | 27 | 52 | 25 | 23 | 100 | 46 | 16 | – | – | – | 6.8 | 11 | ≥ 20 | 21 | > 50 | > 100 | 5.5 | 51 |
| CCCCCCSC1=C(SCCCCCC)C(=O)N(Cc2cn(C3C(=O)N[C@@H]4Cc5ccc(c(Cl)c5)Oc5cc6cc(c5O)Oc5ccc(cc5Cl)[C@@H](O[C@@H]5O[C@H](CO)[C@@H](O)[C@H](O)[C@H]5NC(C)=O)[C@H]5NC(=O)[C@H](NC(O)[C@@H]6NC(=O)[C@@H](NC4=O)c4cc(O)cc(c4)Oc4cc3ccc4O)c3ccc(O)c(c3)-c3c(O)cc(O)cc3[C@H](C(=O)O)NC5=O)nn2)C1=O (stereo not given in full) | > 100 | 2.9 | 1.9 | 1.9 | ≥ 4 | 4 | 3.1 | – | – | – | 6.4 | 9.5 | ≥ 20 | 2.7 | ≥ 50 | 12 | 8.9 | 2.3 |
